Reference: ChEMBL document CHEMBL1136626, “Discovery of novel and selective IKK-beta serine-threonine protein kinase inhibitors. Part 1” (Bioorg Med Chem Lett, 2003)

What was measured:
A549 = assay: In vitro concentration required to inhibit the TNF-alpha-induced RANTES production in A549 human lung epithelium cell line; format: functional, cell-based
Procedure, shortened: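 A549 human lung epithelial cells grown in D-MEM with 10% FCS, penicillin/streptomycin and 2 mM glutamine. Cells (4×10⁴/well) pretreated 1 h with compound or vehicle (0.1% DMSO), then stimulated with 100 ng/mL TNF-α for 24 h. RANTES in supernatants measured by quantitative sandwich fluorescent immunoassay.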

[1] = biological target: T1, Inhibitor of nuclear factor kappa-B kinase subunit beta (Homo sapiens, UniProt O14920); assay: In vitro inhibitory concentration required against recombinant human IkB kinase beta (IKK-beta)
T1 sequence (O14920 whole entry): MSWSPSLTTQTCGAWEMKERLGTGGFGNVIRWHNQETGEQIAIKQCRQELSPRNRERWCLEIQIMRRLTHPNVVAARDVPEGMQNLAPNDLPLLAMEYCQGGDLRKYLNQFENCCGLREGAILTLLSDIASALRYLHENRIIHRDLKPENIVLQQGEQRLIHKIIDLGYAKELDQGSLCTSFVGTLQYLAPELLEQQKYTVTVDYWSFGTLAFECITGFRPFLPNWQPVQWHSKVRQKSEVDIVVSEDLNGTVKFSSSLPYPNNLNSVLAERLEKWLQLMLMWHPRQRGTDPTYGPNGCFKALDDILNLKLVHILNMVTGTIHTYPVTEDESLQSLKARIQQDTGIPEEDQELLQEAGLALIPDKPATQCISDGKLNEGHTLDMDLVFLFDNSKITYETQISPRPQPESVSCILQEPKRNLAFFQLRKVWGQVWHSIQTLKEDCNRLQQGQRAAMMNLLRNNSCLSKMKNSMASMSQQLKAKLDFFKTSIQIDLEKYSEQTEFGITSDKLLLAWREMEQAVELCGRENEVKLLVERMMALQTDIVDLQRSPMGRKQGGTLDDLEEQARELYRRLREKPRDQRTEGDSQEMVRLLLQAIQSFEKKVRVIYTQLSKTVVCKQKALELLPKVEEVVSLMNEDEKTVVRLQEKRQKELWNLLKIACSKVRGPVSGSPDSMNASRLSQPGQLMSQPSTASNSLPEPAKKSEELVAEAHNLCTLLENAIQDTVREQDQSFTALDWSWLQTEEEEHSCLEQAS
Procedure, shortened: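 Recombinant His-tagged human IKK-β from baculovirus-infected insect cells, final […], with biotinylated GST-IκBα(1-54) substrate (final 0.2) in Tris-HCl pH 7.6 buffer with MgCl₂, DTT, Na₃VO₄ and BSA; DMSO final 0.25%. Started with ATP plus [γ-³³P]ATP, 2 h at rt, stopped with EDTA. Substrate captured on streptavidin plates, washed, counted by scintillation.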

Mus musculus [2] = assay: In vivo LPS-induced TNF-alpha production in mice after oral administration (60 min pretreatment); format: functional
Procedure, shortened: (§1)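 Eight-week-old female BALB/c mice given 200 (per mouse) LPS ip in saline. Compound dosed ip 30 min before LPS, or po in 10% cremophor/saline 60 min before. Blood taken under pentobarbital anaesthesia 90 min after LPS. Plasma TNFα measured by ELISA; mean of 5 mice per group used to calculate percent reduction versus LPS controls; ED₅₀ reported.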

Mus musculus [3] = species: Mus musculus; assay: In vitro inhibition of IgE in mouse B-cells; format: functional, cell-based
Jurkat = assay: In vitro inhibition of anti-CD3/anti-CD28-I induced IL-2 release in Jurkat T-cells; format: functional, cell-based; details: Homo sapiens
[4] = biological target: T2, Dual specificity mitogen-activated protein kinase kinase 4 (Homo sapiens, UniProt P45985); assay: Inhibition of human mitogen-activated protein kinase kinase 4 (MKK4)
T2 sequence (P45985 whole entry): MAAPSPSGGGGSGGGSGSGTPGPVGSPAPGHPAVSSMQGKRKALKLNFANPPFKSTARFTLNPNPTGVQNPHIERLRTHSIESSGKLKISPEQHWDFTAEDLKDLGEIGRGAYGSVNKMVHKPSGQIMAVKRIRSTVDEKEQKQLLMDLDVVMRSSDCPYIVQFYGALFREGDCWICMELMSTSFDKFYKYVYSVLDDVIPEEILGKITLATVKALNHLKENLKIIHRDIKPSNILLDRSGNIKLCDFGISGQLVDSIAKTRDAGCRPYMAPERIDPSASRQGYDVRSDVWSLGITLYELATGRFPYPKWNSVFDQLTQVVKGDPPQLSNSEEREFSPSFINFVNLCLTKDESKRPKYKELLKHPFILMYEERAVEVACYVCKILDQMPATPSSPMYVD

PBMC = assay: In vitro inhibition TNF-alpha release in human Peripheral blood mononuclear cells (PBMC); format: functional, cell-based
Mus musculus [5] = assay: In vivo LPS-induced TNF-alpha production in mice after ip administration (30 min pretreatment); format: functional; procedure, shortened: as §1
[6] = biological target: T3, Inhibitor of nuclear factor kappa-B kinase subunit alpha (Homo sapiens, UniProt O15111); assay: Inhibition of human IKK-alpha
T3 sequence (O15111 whole entry): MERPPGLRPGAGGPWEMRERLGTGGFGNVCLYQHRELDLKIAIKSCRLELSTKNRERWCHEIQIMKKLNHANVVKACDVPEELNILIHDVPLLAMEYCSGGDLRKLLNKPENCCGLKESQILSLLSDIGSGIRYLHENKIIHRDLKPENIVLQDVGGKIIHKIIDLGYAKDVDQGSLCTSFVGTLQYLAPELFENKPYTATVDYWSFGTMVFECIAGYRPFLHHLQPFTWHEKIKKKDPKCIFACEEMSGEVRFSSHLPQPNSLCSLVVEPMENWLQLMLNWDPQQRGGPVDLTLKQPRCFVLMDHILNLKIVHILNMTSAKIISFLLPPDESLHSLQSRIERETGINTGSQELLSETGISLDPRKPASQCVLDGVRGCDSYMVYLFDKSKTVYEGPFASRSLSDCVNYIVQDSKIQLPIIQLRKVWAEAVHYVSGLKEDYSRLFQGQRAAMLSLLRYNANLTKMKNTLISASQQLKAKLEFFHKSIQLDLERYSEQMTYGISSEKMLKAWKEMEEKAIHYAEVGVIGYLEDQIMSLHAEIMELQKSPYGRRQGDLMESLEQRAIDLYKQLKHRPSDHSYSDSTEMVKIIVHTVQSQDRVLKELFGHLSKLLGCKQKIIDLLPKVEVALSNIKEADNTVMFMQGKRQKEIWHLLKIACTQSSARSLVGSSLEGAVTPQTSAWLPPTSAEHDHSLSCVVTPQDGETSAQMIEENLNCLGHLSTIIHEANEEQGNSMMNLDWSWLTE

HEK293 = assay: In vitro inhibition of NF-kappaB-Luciferase in HEK293 cell line; format: functional, cell-based; details: Homo sapiens
[7] = biological target: Tyrosine-protein kinase SYK (Homo sapiens, UniProt P43405); assay: Inhibition of human Syk
[8] = biological target: T3, Inhibitor of nuclear factor kappa-B kinase subunit alpha; assay: Inhibition of human IKK-alpha kinase

| IC50 (A549) [µM] | IC50 [1] [µM] | Structure (SMILES) | other results |
| --- | --- | --- | --- |
| > 50 | 2 | COc1cccc(O)c1-c1cc(-c2cccc(NC(=O)C(O)CCC(=O)O)c2)c(C#N)c(N)n1 (stereo not drawn) |  |
| > 50 | > 20 | N#Cc1c(-c2ccc([N+](=O)[O-])cc2)cc(-c2ccccc2O)nc1N |  |
| 8 | 1.5 | N#Cc1c(-c2cccc(NC(=O)C3CCC(=O)O3)c2)cc(-c2ccccc2O)nc1N (stereo not drawn) | ED50 (Mus musculus [2]): > 30 mg/kg; IC50 (Mus musculus [3]): 0.35 µM; IC50 (Jurkat): 15 µM; IC50 [4]: > 20 µM; IC50 (PBMC): 10 µM; ED50 (Mus musculus [5]): 10 mg/kg; IC50 [6]: > 20 µM; IC50 (HEK293): 8 µM; IC50 [7]: > 20 µM |
| 7 | 0.6 | N#Cc1c(-c2cccc(NC(=O)CCN3CCCCC3)c2)cc(-c2ccccc2O)nc1N | ED50 (Mus musculus [2]): 2 mg/kg; IC50 [4]: > 20 µM; ED50 (Mus musculus [5]): < 0.03 mg/kg; IC50 [8]: 20 µM; IC50 [7]: > 20 µM |
| > 50 | > 20 | N#Cc1c(-c2cccc(NC(=O)CCN3CCCCC3)c2)cc(-c2ccccc2O)nc1O |  |
| > 50 | > 20 | Cc1c(-c2ccccc2O)nc(N)c(C#N)c1-c1cccc(NC(=O)C(O)CCC(=O)O)c1 (stereo not drawn) |  |
| > 50 | > 20 | CN(C)c1ccc(-c2cc(-c3ccccc3O)nc(N)c2C#N)cc1 |  |
| 8 | 0.8 | CN(C)c1ccc(-c2cc(-c3ccccc3O)nc(N)c2C#N)cc1NC(=O)CCN1CCCCC1.Cl | ED50 (Mus musculus [5]): 0.6 mg/kg |
| 6 | 0.5 | N#Cc1c(-c2ccccc2C(=O)NCCN2CCCCC2)cc(-c2ccccc2O)nc1N |  |
| > 50 | 0.6 | N#Cc1c(-c2ccc(C(=O)NCCN3CCCCC3)cc2)cc(-c2ccccc2O)nc1N |  |
| > 50 | 0.7 | N#Cc1c(-c2ccccc2C(=O)O)cc(-c2ccccc2O)nc1N |  |
| 15 | 0.6 | N#Cc1c(-c2cccc(NC(=O)C(N)CC(=O)O)c2)cc(-c2ccccc2O)nc1N (stereo not drawn) |  |
| 15 | 3 | N#Cc1c(-c2cccc(NC(=O)CN3CCCCC3)c2)cc(-c2ccccc2O)nc1N |  |
| > 50 | > 20 | Cc1cccc(O)c1-c1cc(-c2cccc(NC(=O)C(O)CCC(=O)O)c2)c(C#N)c(N)n1 (stereo not drawn) |  |
|  | > 20 | CCN(CC)c1nc(-c2ccccc2O)cc(-c2cccc(NC(=O)CCN3CCCCC3)c2)c1C#N |  |
| > 50 | 1.7 | N#Cc1c(-c2cccc(NC(=O)C(O)CCC(=O)O)c2)cc(-c2cc(F)ccc2O)nc1N (stereo not drawn) |  |
| > 50 | 5.3 | COc1ccc(O)c(-c2cc(-c3cccc(NC(=O)C(O)CCC(=O)O)c3)c(C#N)c(N)n2)c1 (stereo not drawn) |  |
| > 50 | 5.5 | N#Cc1c(-c2cccc(NC(=O)C(O)CCC(=O)O)c2)cc(-c2cc(Cl)ccc2O)nc1N (stereo not drawn) |  |

| IC50 (A549) [µM] | IC50 [1] [µM] | Structure (SMILES) | other results |
| --- | --- | --- | --- |
| > 50 | 1.4 | COCC(=O)Nc1cccc(-c2cc(-c3ccccc3O)nc(N)c2C#N)c1 |  |
| 0.8 | 1 | Cl.N#Cc1c(-c2ccc(N3CCCC3)c(NC(=O)CCN3CCCCC3)c2)cc(-c2ccccc2O)nc1N | ED50 (Mus musculus [2]): 10.1 mg/kg; ED50 (Mus musculus [5]): 0.8 mg/kg |
| > 50 | 2.5 | N#Cc1c(-c2cccc(C(=O)O)c2)cc(-c2ccccc2O)nc1N |  |
| 10 | > 20 | N#Cc1c(-c2cccc(NC(=O)CCN3CCCCC3)c2)cc(-c2cccc(O)c2)nc1N |  |
| > 50 | 1.4 | N#Cc1c(-c2cccc(NC(=O)CCCC(=O)O)c2)cc(-c2ccccc2O)nc1N |  |
| > 50 | 0.5 | N#Cc1c(-c2ccc(NC(=O)CCCC(=O)O)cc2)cc(-c2ccccc2O)nc1N |  |
| 35 | 0.6 | N#Cc1c(-c2cccc(NC(=O)CC(N)C(=O)O)c2)cc(-c2ccccc2O)nc1N (stereo not drawn) |  |
| 15 | 1.8 | N#Cc1c(-c2cccc(C(=O)NCCN3CCCCC3)c2)cc(-c2ccccc2O)nc1N |  |
| > 50 | 0.7 | N#Cc1c(-c2ccc(C(=O)O)cc2)cc(-c2ccccc2O)nc1N |  |
| > 50 | > 20 | N#Cc1c(-c2cccc(NC(=O)C(O)CCC(=O)O)c2)cc(-c2ccccc2)nc1N (stereo not drawn) |  |
| > 50 | > 20 | COc1ccccc1-c1cc(-c2cccc(NC(=O)C(O)CCC(=O)O)c2)c(C#N)c(N)n1 (stereo not drawn) |  |
| 20 | 0.9 | N#Cc1c(-c2cccc(NC(=O)C(O)CCC(=O)[O-])c2)cc(-c2ccccc2O)nc1N.[Na+] (stereo not drawn) | ED50 (Mus musculus [2]): 18.7 mg/kg; ED50 (Mus musculus [5]): 1.3 mg/kg |
| 5 | 2.5 | N#Cc1c(-c2ccc(N3CCCCC3)c(NC(=O)CCN3CCCCC3)c2)cc(-c2ccccc2O)nc1N |  |
| > 50 | 20 | N#Cc1c(-c2cccc(N)c2)cc(-c2ccccc2O)nc1N |  |
| > 50 | 1 | N#Cc1c(-c2ccc(NC(=O)CCN3CCCCC3)cc2)cc(-c2ccccc2O)nc1N |  |
| > 50 | > 20 | N#Cc1c(-c2cccc(NC(=O)C(O)CCC(=O)O)c2)cc(-c2ccc(O)cc2)nc1N (stereo not drawn) |  |
| 30 | 15 | CC(=O)Nc1nc(-c2ccccc2O)cc(-c2cccc(NC(=O)CCN3CCCCC3)c2)c1C#N |  |
